Results on 19 compounds are retold here after ChEMBL document CHEMBL4673223, “Synthesis, Biological, and Structural Explorations of New Zwitterionic Derivatives of 14- O-Methyloxymorphone, as Potent μ/δ Opioid Agonists and Peripherally Selective Antinociceptives” (J Med Chem, 2019).

Active and inactive are the calls of the source. The rule behind the calls is not given here.

The target in assay [1] is Delta-type opioid receptor (Homo sapiens) (UniProt P41143). The assay is described as follows: Displacement of [3H]diprenorphine from human DOR expressed in CHO cell membranes incubated for 60 mins liquid scintillation counting assay. Particulars: Cell membrane, filed as agonist. The gist of the method:
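Membranes from CHO cells expressing human DOR (15–20 μg) in 50 mM Tris-HCl, pH 7.4, were incubated with 0.2 nM [3H]diprenorphine and varied test concentrations for 60 min at 25 °C. Nonspecific binding was set with 1–10 μM unlabeled diprenorphine. Samples were GF/C filtered and scintillation counted.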
In general terms: Displacement assays read how much labelled ligand stays bound in the presence of the test substance.

The species entered for a further assay is Rattus norvegicus. The assay is described as follows: Selectivity index, ratio of Ki for displacement of [3H][Ile5,6]deltorphin II from delta opioid receptor in rat brain membranes to Ki for displacement of [3H]DAMGO from mu opioid receptor in rat brain membranes. Type of assay: cell membranes. In a few lines:
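Rat brain membranes (cerebella removed; 0.3–0.5 mg protein) in 50 mM Tris-HCl, pH 7.4, were incubated 45 min at 35 °C with 1 nM [3H]DAMGO (MOR) or 0.5 nM [3H][Ile5,6]deltorphin II (DOR) plus varied test concentrations. Nonspecific binding was set with 10 μM naloxone. Samples were GF/C filtered, washed and scintillation counted. Ki was obtained by Cheng–Prusoff; duplicates, 3–4 experiments.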

Assay [2] can be described thus: Selectivity index, ratio of Ki for displacement of [3H]U69,593 from kappa opioid receptor in guinea-pig brain membranes to Ki for displacement of [3H]DAMGO from mu opioid receptor in rat brain membranes. In kind it is cell membranes. In a few lines: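 Guinea-pig brain membranes (0.3–0.5 mg protein) in 50 mM Tris-HCl, pH 7.4, were incubated with 1 nM [3H]U69,593 for 30 min at 30 °C, with 10 μM naloxone defining nonspecific binding. MOR was measured on rat brain membranes with 1 nM [3H]DAMGO for 45 min at 35 °C. Samples were filtered and scintillation counted, and Ki was obtained by Cheng–Prusoff; duplicates, 3–4 experiments.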

Sequence of Delta-type opioid receptor (Homo sapiens) (P41143 whole entry): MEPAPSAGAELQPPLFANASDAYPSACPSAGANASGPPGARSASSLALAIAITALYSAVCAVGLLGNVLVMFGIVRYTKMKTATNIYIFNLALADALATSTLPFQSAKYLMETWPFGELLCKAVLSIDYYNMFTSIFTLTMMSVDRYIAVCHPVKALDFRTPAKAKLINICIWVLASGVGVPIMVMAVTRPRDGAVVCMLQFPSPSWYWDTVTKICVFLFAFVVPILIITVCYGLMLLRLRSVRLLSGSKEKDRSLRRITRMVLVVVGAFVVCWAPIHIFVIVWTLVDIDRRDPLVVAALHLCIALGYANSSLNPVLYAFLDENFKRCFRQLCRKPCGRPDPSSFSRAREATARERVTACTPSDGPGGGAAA

In the case of `CO[C@@]12CC[C@H](N[C@@H](CCC(N)=O)C(=O)O)[C@@H]3Oc4c(O)ccc5c4[C@@]31CCN(C)[C@@H]2C5`, the outcome in assay [1] was Active. Besides, the Ratio Ki was 1.6 in the assay listed under Rattus norvegicus and 108 in assay [2].
As for `CN1CC[C@]23c4c5ccc(O)c4O[C@H]2[C@@H](NCC(=O)O)CC[C@@]3(OCCCc2ccccc2)[C@H]1C5`, the result in assay [1] was Active.
For the compound `CO[C@@]12CCC(N[C@@H](CCC(=O)O)C(=O)O)[C@@H]3Oc4c(O)ccc5c4[C@@]31CCN(C)[C@@H]2C5` (single isomer, unassigned), the outcome in assay [1] was Active. For the same compound, the values for the Ratio Ki (in the assay listed under Rattus norvegicus; in assay [2]) were 6.2 and 60, respectively.
For the compound `CO[C@@]12CC[C@H](N[C@H](C(=O)O)C3CCCCC3)[C@@H]3Oc4c(O)ccc5c4[C@@]31CCN(C)[C@@H]2C5`, in assay [1], the result was Active. In addition, the figures for the Ratio Ki (in the assay listed under Rattus norvegicus; in assay [2]) were 12 and 144, respectively.
The matching figures for `CO[C@@]12CC[C@H](NCCCC(=O)O)[C@@H]3Oc4c(O)ccc5c4[C@@]31CCN(C)[C@@H]2C5`: “Active”, 16 and 59.
As for `CO[C@@]12CC[C@H](N[C@@H](CCCCN)C(=O)O)[C@@H]3Oc4c(O)ccc5c4[C@@]31CCN(C)[C@@H]2C5`, the result in assay [1] was Active. The Ratio Ki in the assay filed under Rattus norvegicus was 6.7; in assay [2], 66.
Taken in the same sequence, the figures for `CO[C@@]12CC[C@H](N[C@@H](CO)C(=O)O)[C@@H]3Oc4c(O)ccc5c4[C@@]31CCN(C)[C@@H]2C5` were “Active”, 2.4 and 89.
`CO[C@@]12CC[C@@H](N[C@@H](CO)C(=O)O)[C@@H]3Oc4c(O)ccc5c4[C@@]31CCN(C)[C@@H]2C5`: in assay [1], the outcome was Active. For the same compound, the Ratio Ki is 2.5 in the assay listed under Rattus norvegicus and 71 in assay [2].
The matching figures for `CO[C@@]12CC[C@@H](N[C@@H](CC(N)=O)C(=O)O)[C@@H]3Oc4c(O)ccc5c4[C@@]31CCN(C)[C@@H]2C5`: “Active”, 1.8 and 82.
Taken in the same sequence, the figures for `CO[C@@]12CC[C@@H](N[C@@H](CCC(N)=O)C(=O)O)[C@@H]3Oc4c(O)ccc5c4[C@@]31CCN(C)[C@@H]2C5` were “Active”, 2 and 117.
Taken in the same sequence, the figures for `CO[C@@]12CC[C@@H](N[C@@H](Cc3ccc(O)cc3)C(=O)O)[C@@H]3Oc4c(O)ccc5c4[C@@]31CCN(C)[C@@H]2C5` were “Active”, 1.2 and 58.
With `CO[C@@]12CC[C@H](N[C@H](C(=O)O)C(C)C)[C@@H]3Oc4c(O)ccc5c4[C@@]31CCN(C)[C@@H]2C5`, in assay [1], the result was Active. The results for the Ratio Ki (in the assay listed under Rattus norvegicus; in assay [2]) were 1.2 and 103, respectively.
Taken in the same sequence, the figures for `CO[C@@]12CC[C@@H](N[C@@H](CCC(=O)O)C(=O)O)[C@@H]3Oc4c(O)ccc5c4[C@@]31CCN(C)[C@@H]2C5` were “Active”, 0.7 and 108.
Consider `CO[C@@]12CC[C@@H](NCCCC(=O)O)[C@@H]3Oc4c(O)ccc5c4[C@@]31CCN(C)[C@@H]2C5`, for which the outcome in assay [1] was Active. Also, the Ratio Ki in the assay filed under Rattus norvegicus was 4.7.
Regarding `CO[C@@]12CC[C@H](NCC(=O)O)[C@@H]3Oc4c(O)ccc5c4[C@@]31CCN(C)[C@@H]2C5`, in assay [1], the outcome was Active.
Still for that read-out and setting: the same measure for `CO[C@@]12CCC(=O)[C@@H]3Oc4c(O)ccc5c4[C@@]31CCN(C)[C@@H]2C5`: “Active”; for `CO[C@@]12CC[C@H](N[C@H](C)C(=O)O)[C@@H]3Oc4c(O)ccc5c4[C@@]31CCN(C)[C@@H]2C5`: “Active”.
Same read-out and setting: to `CN1CC[C@]23c4c5ccc(O)c4O[C@H]2[C@H](NCC(=O)O)CC[C@@]3(OCCCc2ccccc2)[C@H]1C5` belongs “Active”.
Take `CO[C@@]12CC[C@@H](N[C@H](C)C(=O)O)[C@@H]3Oc4c(O)ccc5c4[C@@]31CCN(C)[C@@H]2C5`: the outcome in assay [1] was Active.
